Drawing on PubChem BioAssay AID624085 (The Scripps Research Institute Molecular Screening Center, 2012), this text covers IC50 for 2 compounds.

Molecules are shown by their SMILES. The source made the active and inactive calls.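 Rule for the calls: active = IMP-1 enzyme inhibition with IC50 of 10 µM or lower; inactive = IC50 above 10 µM.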

The target of this experiment is metallo-beta-lactamase IMP-1 (Pseudomonas aeruginosa). The experiment in a line: IMP-1 metallo-beta-lactamase inhibitors, IC50, late-stage follow-up, selectivity assay, biochemical, absorbance (AID 624085). Particulars: purified IMP-1, nitrocefin hydrolysis, epi-absorbance. The method, boiled down: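 Test system: purified IMP-1 enzyme; medium: HEPES buffer, pH 7.1, with zinc and Brij detergent; also added: nitrocefin substrate; incubation: 15 min pre-incubation, 25 min reaction at 25 °C; technique: fluorescence quench readout, 480/530 nm, EDTA-stopped; repeats: triplicate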

Usually IC50 stands for the concentration needed to halve the response being measured. In the case of `CN1CCN(NC(=O)CN2C(=O)/C(=C/c3c(Cl)ccc(Cl)c3Cl)SC2=S)CC1`, the half-maximal inhibitory concentration (IC50) is 3.02 µM.

As to `CN1CCN(NC(=O)CN2C(=O)/C(=C/c3c(Cl)cccc3Cl)SC2=S)CC1`, the IC50 entry is “inactive”.
